# Results pooled from the literature.
# Lines come from different studies, so protocols differ.
# P2RY14: P2Y purinoceptor 14 (P2RY14, Homo sapiens, UniProt Q15391)
# IRAK4: Interleukin-1 receptor-associated kinase 4 (IRAK4, Homo sapiens, UniProt Q9NWZ3)
# CYP2D6: Cytochrome P450 2D6 (CYP2D6, Homo sapiens, UniProt P10635)
SMILES,target,assay,test system,conditions,IC50
NCC(=O)O,"ltaE (Escherichia coli, UniProt P75823)","enzyme activity, inhibitor",,,1900 µM
O=C(O)c1cc(-c2ccc(-n3cc(CCOP(=O)(O)O)nn3)cc2)c2ccc(-c3ccc(C(F)(F)F)cc3)cc2c1,P2RY14,"ligand displacement in cells, flow cytometry",,,1.34 µM
C#Cc1cnc(Nc2ccc(CO)cc2)nc1Nc1ccccc1C(=O)NC,IRAK4,"enzyme activity, inhibitor, radiometric",,,0.00051 µM
CN(C)C(=O)c1cc2cnc(Nc3ccc(-c4ccc5c(=O)cc(N6CCOCC6)oc5c4)cc3)nc2n1C1CCCC1,CYP2D6,"enzyme activity, inhibitor, fluorescence",,pH 8,4.23 µM
CS(=O)(=O)c1ccccc1Nc1nc(Nc2ccnc(CO)c2)ncc1Cl,IRAK4,"enzyme activity, inhibitor, radiometric",,,0.106 µM
CC(C)(C)NS(=O)(=O)c1cccc(C(=O)N2CC3(CCC4(CC4)CC3)c3cc(NS(C)(=O)=O)ccc32)c1,"Kinesin-like protein KIF11 (KIF11, Homo sapiens, UniProt P52732)","ATPase activity, inhibitor",,,> 100 µM
OCc1ccc(Nc2ncc(Cl)c(Nc3ccccc3-c3nccs3)n2)cc1,IRAK4,"enzyme activity, inhibitor, radiometric",,,0.0264 µM
CC(C)OC(=O)[C@H](Cc1c[nH]c2ccccc12)NC(=O)c1cccs1,P2RY14,"cAMP, antagonist",,,0.0458 µM
C#Cc1cnc(Nc2ccnc(CO)c2)nc1Nc1ccccc1S(C)(=O)=NC#N (stereo not shown),IRAK4,"enzyme activity, inhibitor, radiometric",,,0.00447 µM
CC(C)OC(=O)[C@H](Cc1c[nH]c2ccccc12)NC(=O)COc1ccccc1,P2RY14,"cAMP, antagonist",,,0.0044 µM
Cn1nccc1-c1ccc(-c2cc(C(=O)O)cc3cc(-c4ccc(C(F)(F)F)cc4)ccc23)cc1,P2RY14,"ligand displacement in cells, flow cytometry",,,0.0491 µM
Cc1ccc(OCC(=O)N[C@@H](Cc2c[nH]c3ccccc23)C(=O)OC(C)C)cc1,CYP2D6,"enzyme activity, inhibitor","human, liver microsomes",30 min,27.4 µM
O=C(O)c1cc(-c2ccc(-n3ccnn3)cc2)cc(-n2cc(-c3ccc(C(F)(F)F)cc3)nn2)c1,P2RY14,"ligand displacement in cells, flow cytometry",,,2.03 µM
O=C(NO)c1ccc(Cn2cnc3c(Nc4cccc([N+](=O)[O-])c4)ncnc32)cc1,"Histone deacetylase 3 (HDAC3, Homo sapiens, UniProt O15379)","enzyme activity, inhibitor, fluorescence",,,< 0.002 µM
CNC(=O)c1ccccc1Nc1nc(Nc2ccnc(CO)c2)ncc1Cl,IRAK4,"enzyme activity, inhibitor, radiometric",,,0.0115 µM
c1coc(-c2n[nH]cc2-c2ccnc3ccccc23)c1,"TGF-beta receptor type-1 (TGFBR1, Homo sapiens, UniProt P36897)","enzyme activity, inhibitor, radiometric",,,1.1 µM
O=C(O)c1cc(-c2ccc(-n3cc(CCO)nn3)cc2)c2ccc(-c3ccc(C(F)(F)F)cc3)cc2c1,P2RY14,"ligand displacement in cells, flow cytometry",,,0.153 µM
CC(C)OC(=O)[C@H](Cc1c[nH]c2ccccc12)NC(=O)c1ccco1,P2RY14,"cAMP, antagonist",,,0.0216 µM
Cn1cc(C2=C(c3cn(CCCSC(=N)N)c4ccccc34)C(=O)NC2=O)c2ccccc21,"Homeodomain-interacting protein kinase 1 (HIPK1, Homo sapiens, UniProt Q86Z02)","enzyme activity, inhibitor",,,2.9 µM
CC(C)OC(=O)[C@H](Cc1c[nH]c2ccccc12)NC(=O)c1ccc2ncccc2c1,P2RY14,"cAMP, antagonist",,,0.0106 µM
C#Cc1cnc(Nc2ccc(CO)nc2)nc1Nc1ccccc1S(C)(=O)=NC#N (stereo not shown),IRAK4,"enzyme activity, inhibitor, radiometric",,,0.00399 µM
c1c(N2CCCC2)nc(N2CCCC2)nc1N1CCNCC1,"Caspase-1 (CASP1, Homo sapiens, UniProt P29466)","enzyme activity, inhibitor",,with preincubation,0.233 µM
O=C(O)c1cc(-c2ccc(-c3c[nH]nn3)cc2)c2ccc(-c3ccc(C(F)(F)F)cc3)cc2c1,P2RY14,"ligand displacement in cells, flow cytometry",,,0.00369 µM
CNC(=O)c1ccccc1Nc1nc(Nc2ccc(CC(F)F)cc2)ncc1Cl,IRAK4,"enzyme activity, inhibitor, radiometric",,,0.0748 µM
Cc1cc2c(cc1C)N[C@H](c1ccccc1)[C@@H](O)C(=O)N2,"Tyrosine-protein kinase JAK3 (JAK3, Homo sapiens, UniProt P52333)","enzyme activity, inhibitor, ELISA",,,1.15 µM
